In brackets after ≈: the same amount, converted by molar mass. Activity calls are given as the source filed them. The calls are words filed in the database; no cut-off is given here.
What was measured:
Escherichia coli = experiment: Inhibition of elongation factor Tu-mediated protein synthesis in Escherichia coli S30 extract after 2 hrs by luciferase reporter gene assay
Procedure, shortened: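 Coupled transcription/translation in E. coli S30 extract with pBESTluc template DNA, methionine-minus and cysteine-minus amino acid mixes, and S30 premix; test agent added as 40× stock in 20 μL reactions. Incubated 2 h at 37 °C; luciferase formed was read by luminescence after adding an equal volume of SteadyGlo reagent. Kirromycin and puromycin were positive controls; ampicillin was the negative control.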

Streptococcus pyogenes = experiment: Antibacterial activity against Streptococcus pyogenes ATCC BAA-595 by broth microdilution method; type: functional
Procedure, shortened: (§1)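 MIC by CLSI broth microdilution (M07-A8 for aerobes; M11-A7 for anaerobes).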

Enterococcus faecium = experiment: Antibacterial activity against Enterococcus faecium 7130724 by broth microdilution method; type: functional; procedure, shortened: as §1
Enterococcus faecalis [1] = experiment: Antibacterial activity against Enterococcus faecalis ATCC 29212 by broth microdilution method; type: functional; procedure, shortened: as §1
[2] = Antibacterial activity against Clostridium difficile ATCC 43255 by broth microdilution method; type: functional; settings: Clostridioides difficile; procedure, shortened: as §1
Staphylococcus aureus [3] = experiment: Antibacterial activity against methicillin-resistant Staphylococcus aureus isolate AKH Vienna A4.018 by broth microdilution method; type: functional
Procedure, shortened: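 Broth microdilution MIC following CLSI M07-A8 (2009) and M11-A7 guidelines.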

Enterococcus faecalis [4] = experiment: Antibacterial activity against Enterococcus faecalis isolate NB04025 infected in iv dosed CD1 mouse assessed as protection from lethal infection after 5 days; type: functional; settings: for ED50: 120 h
Procedure, shortened: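 Female CD1 mice (21−25 g) infected ip with 1 × 10^8 CFU/mouse in 50% sterile rat fecal extract (10−100× minimal lethal dose). Single iv tail-vein bolus immediately after inoculation, several dose levels, six mice per group. Observed 5 days with implanted temperature transponders; moribund mice euthanized. ED50 with 95% CI from day-5 survival by probit analysis.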

[5] = Clearance in Sprague-Dawley rat at 1 mg/kg, iv; type: ADME, organism-based; set-up: dose 1 mg/kg, route intravenous; settings: in vivo
Procedure, shortened: (§2)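 Intravenous PK (N = 2) in male Sprague−Dawley rats (220−270 g, about 6−10 weeks old) with dual jugular vein cannulas. Rats were fasted overnight before dosing and for 8 h after. Blood was collected into K2EDTA tubes and plasma was assayed by LC-MS/MS.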

[6] = Half life in Sprague-Dawley rat at 1 mg/kg, iv; type: ADME, organism-based; set-up: dose 1 mg/kg, route intravenous; settings: in vivo; procedure, shortened: as §2
[7] = AUC in Sprague-Dawley rat at 1 mg/kg, iv; type: ADME, organism-based; set-up: dose 1 mg/kg, route intravenous; settings: plasma; procedure, shortened: as §2
Enterococcus faecalis [8] = experiment: Antibacterial activity against Enterococcus faecalis isolate NB04025; type: functional
[9] = Volume of distribution at steady state in Sprague-Dawley rat at 1 mg/kg, iv; type: ADME, organism-based; set-up: dose 1 mg/kg, route intravenous; settings: in vivo, read-out: Vdss; procedure, shortened: as §2
Staphylococcus aureus [10] = experiment: Antibacterial activity against Staphylococcus aureus ATCC 49951; type: functional
Staphylococcus aureus [11] = experiment: Antibacterial activity against Staphylococcus aureus ATCC 49951 infected in iv dosed CD1 mouse assessed as protection from lethal infection administered 1 hr and 5 hrs post-infection measured after 5 days; type: functional; settings: for ED50: ATCC 49951, iv
Procedure, shortened: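 Female CD1 mice (21−25 g) infected ip with 1 × 10^8 CFU/mouse in 0.9% NaCl (10−100× minimal lethal dose). iv tail-vein bolus at 1 and 5 h post-inoculation, several dose levels, six mice per group. Watched 5 days with body temperature monitoring; moribund animals euthanized. ED50 with 95% CI from day-5 survival by probit analysis.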

Enterococcus faecalis [12] = experiment: Ratio of daptomycin ED50 to compound ED50 for Enterococcus faecalis isolate NB04025 infected in iv dosed CD1 mouse; type: functional
Procedure, shortened: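 Female CD1 mice (21−25 g) infected intraperitoneally with 1 × 10^8 CFU/mouse E. faecalis in 50% sterile rat fecal extract. Single iv tail-vein bolus given immediately after inoculation, at several dose levels, to groups of six mice. Vehicle was 5% DMA, 30% PEG400, 10% cremophor EL, 5% 0.1 N NaOH and 50% pH 7.4 buffer; daptomycin was given in saline. Survival followed 5 days; ED50 with 95% CI by probit analysis of day-5 survival.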

[13] = Solubility of the compound in DMF solution; type: physicochemical
[14] = Chemical stability of the compound in MeOH at 50 degC; type: physicochemical
[15] = Chemical stability of the compound in HCl at 50 degC; type: physicochemical; settings: buffer
[16] = Chemical stability of the compound in water at 50 degC; type: physicochemical; settings: buffer
[17] = Chemical stability of the compound in water at room temperature; type: physicochemical; settings: buffer
[18] = Solubility of the compound in DMSO solution; type: physicochemical
[19] = Chemical stability of the compound in MeOH at room temperature; type: physicochemical
[20] = Chemical stability of the compound in HCl at room temperature; type: physicochemical; settings: buffer

SMILES	MIC (Streptococcus pyogenes)	MIC (Enterococcus faecium)	MIC (Enterococcus faecalis [1])	MIC [2]	MIC (Staphylococcus aureus [3])	other results
C=C(NC(=O)c1csc(-c2ccc3c(n2)-c2csc(n2)-c2csc(n2)[C@H]([C@@H](C)[C@@H]2CO2)NC(=O)[C@H](Cc2ccc(OC)cc2)NC(=O)c2csc(n2)[C@H]([C@H](O)c2ccccc2)NC(=O)c2nc(sc2C)[C@H](CC(N)=O)NC(=O)c2csc-3n2)n1)C(=O)NC(=C)C(=O)OC	> 32 µg/mL	8 µg/mL (≈ 5.85 µM)	8 µg/mL (≈ 5.85 µM)	1 µg/mL (≈ 0.731 µM)	> 32 µg/mL	inhibition (Escherichia coli): inactive
Cc1sc2nc1C(=O)N[C@@H]([C@H](O)c1ccccc1)c1nc(cs1)C(=O)N[C@@H](Cc1ccc(O)cc1)C(=O)N1C[C@H](O)[C@H](C)[C@H]1c1nc(cs1)-c1nc(cs1)-c1nc(-c3nc(C(N)=O)cs3)ccc1-c1nc(cs1)C(=O)N[C@H]2CC(N)=O	1 µg/mL (≈ 0.833 µM)	0.5 µg/mL (≈ 0.417 µM)	0.25 µg/mL (≈ 0.208 µM)	< 0.008 µg/mL	0.25 µg/mL (≈ 0.208 µM)	Activity (Enterococcus faecalis [4]): Dose-dependent effect; ED50 (Enterococcus faecalis [4]): 1.5 mg/kg; clearance [5]: 10.1 mL/min/kg; half-life [6]: 204 min; AUC [7]: 1.35 µM·h; MIC (Enterococcus faecalis [8]): 0.125 µg/mL (≈ 0.104 µM); Vd [9]: 0.134 L/kg; MIC (Staphylococcus aureus [10]): 1 µg/mL (≈ 0.833 µM); Activity (Staphylococcus aureus [11]): Dose-dependent effect; ED50 (Staphylococcus aureus [11]): 8 mg/kg; Ratio ED50 (Enterococcus faecalis [12]): 2
CCCCCCCCCC(=O)N[C@@H](Cc1c[nH]c2ccccc12)C(=O)N[C@H](CC(N)=O)C(=O)N[C@@H](CC(=O)O)C(=O)N[C@@H]1C(=O)NCC(=O)N[C@@H](CCCN)C(=O)N[C@@H](CC(=O)O)C(=O)N[C@H](C)C(=O)N[C@@H](CC(=O)O)C(=O)NCC(=O)N[C@H](CO)C(=O)N[C@@H]([C@H](C)CC(=O)O)C(=O)N[C@@H](CC(=O)c2ccccc2N)C(=O)O[C@@H]1C						Activity (Enterococcus faecalis [4]): Dose-dependent effect; ED50 (Enterococcus faecalis [4]): 3 mg/kg; Activity (Staphylococcus aureus [11]): Dose-dependent effect; ED50 (Staphylococcus aureus [11]): 0.3 mg/kg
Cc1sc2nc1C(=O)N[C@@H]([C@H](O)c1ccccc1)c1nc(cs1)C(=O)N[C@@H](Cc1ccc(O)cc1)C(=O)N[C@@H]([C@@H](C)[C@@H](O)CCl)c1nc(cs1)-c1nc(cs1)-c1nc(-c3nc(C(N)=O)cs3)ccc1-c1nc(cs1)C(=O)N[C@H]2CC(N)=O	2 µg/mL (≈ 1.62 µM)	0.5 µg/mL (≈ 0.404 µM)	0.25 µg/mL (≈ 0.202 µM)	0.25 µg/mL (≈ 0.202 µM)	0.5 µg/mL (≈ 0.404 µM)	
Cc1sc2nc1C(=O)N[C@@H]([C@H](O)c1ccccc1)c1nc(cs1)C(=O)N[C@@H](Cc1ccc(O)cc1)C(=O)N[C@@H]([C@@H](C)[C@@H](O)CN)c1nc(cs1)-c1nc(cs1)-c1nc(-c3nc(C(N)=O)cs3)ccc1-c1nc(cs1)C(=O)N[C@H]2CC(N)=O	> 32 µg/mL	1 µg/mL (≈ 0.821 µM)	1 µg/mL (≈ 0.821 µM)	1 µg/mL (≈ 0.821 µM)	2 µg/mL (≈ 1.64 µM)	
C=C(NC(=O)c1csc(-c2ccc3c(n2)-c2csc(n2)-c2csc(n2)[C@H]([C@@H](C)[C@@H]2CO2)NC(=O)[C@H](Cc2ccc(O)cc2)NC(=O)c2csc(n2)[C@H]([C@H](O)c2ccccc2)NC(=O)c2nc(sc2C)[C@H](CC(N)=O)NC(=O)c2csc-3n2)n1)C(=O)NC(=C)C(=O)OC	> 32 µg/mL	8 µg/mL (≈ 5.91 µM)	8 µg/mL (≈ 5.91 µM)	1 µg/mL (≈ 0.739 µM)	> 32 µg/mL	inhibition (Escherichia coli): inactive
C=C(NC(=O)c1csc(-c2ccc3c(n2)-c2csc(n2)-c2csc(n2)[C@H]([C@@H](C)[C@@H]2CO2)NC(=O)[C@H](Cc2ccc(OC(C)=O)cc2)NC(=O)c2csc(n2)[C@H]([C@H](OC(C)=O)c2ccccc2)NC(=O)c2nc(sc2C)[C@H](CC(N)=O)NC(=O)c2csc-3n2)n1)C(=O)NC(=C)C(=O)OC	> 32 µg/mL	32 µg/mL (≈ 22.3 µM)	32 µg/mL (≈ 22.3 µM)	> 4 µg/mL	> 32 µg/mL	inhibition (Escherichia coli): inactive
Cc1sc2nc1C(=O)NCc1nc(cs1)C(=O)N[C@@H](Cc1ccc(O)cc1)C(=O)N1C[C@H](O)[C@H](C)[C@H]1c1nc(cs1)-c1nc(cs1)-c1nc(-c3nc(C(N)=O)cs3)ccc1-c1nc(cs1)C(=O)N[C@H]2CC(N)=O	> 32 µg/mL	4 µg/mL (≈ 3.66 µM)	4 µg/mL (≈ 3.66 µM)		2 µg/mL (≈ 1.83 µM)	
Cc1sc2nc1C(=O)N[C@@H]([C@H](O)c1ccccc1)c1nc(cs1)C(=O)N[C@@H](Cc1ccc(O)cc1)C(=O)N[C@@H]([C@@H](C)[C@@H]1CO1)c1nc(cs1)-c1nc(cs1)-c1nc(-c3nc(C(N)=O)cs3)ccc1-c1nc(cs1)C(=O)N[C@H]2CC(N)=O	2 µg/mL (≈ 1.67 µM)	0.125 µg/mL (≈ 0.104 µM)	0.25 µg/mL (≈ 0.208 µM)	0.003 µg/mL (≈ 0.0025 µM)	0.5 µg/mL (≈ 0.417 µM)	
Cc1sc2nc1C(=O)N[C@@H]([C@H](O)c1ccccc1)c1nc(cs1)C(=O)N[C@@H](Cc1ccc(O)cc1)C(=O)N[C@@H]([C@@H](C)[C@@H](O)CO)c1nc(cs1)-c1nc(cs1)-c1nc(-c3nc(C(N)=O)cs3)ccc1-c1nc(cs1)C(=O)N[C@H]2CC(N)=O	> 32 µg/mL	> 32 µg/mL	> 32 µg/mL	2 µg/mL (≈ 1.64 µM)	> 32 µg/mL	
C=C(NC(=O)C(=C)NC(=O)c1csc(-c2ccc3c(n2)-c2csc(n2)-c2csc(n2)[C@H]([C@@H](C)[C@@H]2CO2)NC(=O)[C@H](Cc2ccc(O)cc2)NC(=O)c2csc(n2)[C@H]([C@H](O)c2ccccc2)NC(=O)c2nc(sc2C)[C@H](CC(N)=O)NC(=O)c2csc-3n2)n1)C(=O)O [THIOMURACIN A]	0.5 µg/mL (≈ 0.373 µM)	0.5 µg/mL (≈ 0.373 µM)	0.5 µg/mL (≈ 0.373 µM)	0.03 µg/mL (≈ 0.0224 µM)	0.5 µg/mL (≈ 0.373 µM)	solubility [13]: soluble; Stability [14]: Unstable; Stability [15]: Unstable; Stability [16]: Unstable; Stability [17]: Stable; solubility [18]: soluble; Stability [19]: Stable; Stability [20]: Stable
